ChEMBL document CHEMBL1148273, “Vancomycin disulfide derivatives as antibacterial agents” (Bioorg Med Chem Lett, 2004)
Converted amounts (≈) assume the structure as drawn.

Experiments:
Staphylococcus aureus [1] = test: Minimal inhibitory concentration was evaluated against methicillin-resistant Staphylococcus aureus (ATCC 33591); type: functional
How it was run: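 NCCLS broth microdilution susceptibility test, in vitro, against the MRSA strain ATCC 33591 as part of a Gram-positive panel with MSSA and vancomycin-resistant enterococci. Read-out is the minimal inhibitory concentration.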

Enterococcus faecalis = test: Minimal inhibitory concentration was evaluated against VanA Fs[…]; type: functional
Enterococcus sp. = test: Minimal inhibitory concentration was evaluated against VanB (ATCC 51575); type: functional, enterococcus strain
How it was run: (§1)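 MICs were determined by the NCCLS broth microdilution method. The strain panel included MSSA ATCC 13709, VanA E. faecium KPB-01, VanA E. faecalis MGH-01 and VanB ATCC 51575.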

Staphylococcus aureus [2] = test: Minimal inhibitory concentration was evaluated against Staphylococcus aureus MSSA (ATCC 13709); type: functional; how it was run: as §1
Enterococcus faecium = test: Minimal inhibitory concentration was evaluated against VanA Fm […]; type: functional
[3] = Compound was evaluated for tissue distribution 24 hours after a 50 mg/kg dose was administered intravenously in urine; type: ADME, organism-based; design: dose 50 mg/kg, route intravenous; settings: rat, iv
How it was run: (§2)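 Male Sprague–Dawley rats were given a single intravenous dose of 50 mg/kg. Tissue or urine levels were determined 24 h after dosing.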

Rattus norvegicus [4] = test: Compound was evaluated for percent dose tissue distribution 24 hours after a 50 mg/kg dose was administered intravenously in liver; type: ADME, organism-based; design: dose 50 mg/kg, route intravenous; settings: in vivo, iv; how it was run: as §2
Rattus norvegicus [5] = test: Compound was evaluated for tissue distribution 24 hours after a 50 mg/kg dose was administered intravenously in rat kidney; type: ADME, organism-based; design: dose 50 mg/kg, route intravenous; settings: in vivo, iv; how it was run: as §2
Rattus norvegicus [6] = test: Compound was evaluated for percent dimer tissue distribution 24 hours after a 50 mg/kg dose was administered intravenously in urine; type: ADME, organism-based; design: dose 50 mg/kg, route intravenous; settings: in vivo, iv
How it was run: (§3)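 Male Sprague–Dawley rats were dosed intravenously at 50 mg/kg and urine was sampled 24 h later. The metabolite percentage was calculated from the peak area ratio of the metabolite peak to the parent peak.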

Rattus norvegicus [7] = test: Compound was evaluated for percent thiol tissue distribution 24 hours after a 50 mg/kg dose was administered intravenously in urine; type: ADME, organism-based; design: dose 50 mg/kg, route intravenous; settings: in vivo, iv; how it was run: as §3

With `CCCCCCCCCCSSCCNC1(C)CC(OC2C(Oc3c4cc5cc3Oc3ccc(cc3Cl)[C@@H](O)[C@@H](NC(=O)[C@@H](CC(C)C)NC)C(=O)N[C@@H](CC(N)=O)C(=O)N[C@H]5C(=O)N[C@H]3C(=O)N[C@H](C(=O)N[C@H](C(=O)O)c5cc(O)cc(O)c5-c5cc3ccc5O)[C@H](O)c3ccc(c(Cl)c3)O4)OC(O)C(O)C2O)OC(C)C1O` (stereo not given in full) the MIC (Staphylococcus aureus [1]) was 2.4 µg/mL (≈ 1.44 µM), the MIC (Enterococcus faecalis) was 3.1 µg/mL (≈ 1.86 µM) and the MIC (Enterococcus sp.) was 0.6 µg/mL (≈ 0.36 µM). For the same compound, the MIC (Staphylococcus aureus [2]) was 1.2 µg/mL (≈ 0.72 µM) and the MIC (Enterococcus faecium) was 3.1 µg/mL (≈ 1.86 µM).
In the case of `CCCCCCCCCCNCCN[C@@]1(C)C[C@H](O[C@@H]2[C@@H](Oc3c4cc5cc3Oc3ccc(cc3Cl)[C@@H](O)[C@@H](NC(=O)[C@@H](CC(C)C)NC)C(=O)N[C@@H](CC(N)=O)C(=O)N[C@H]5C(=O)N[C@H]3C(=O)N[C@H](C(=O)N[C@H](C(=O)O)c5cc(O)cc(O)c5-c5cc3ccc5O)[C@H](O)c3ccc(c(Cl)c3)O4)O[C@@H](CO)[C@H](O)[C@@H]2O)O[C@H](C)[C@H]1O`, the MIC (Staphylococcus aureus [1]) is reported as 0.4 µg/mL (≈ 0.245 µM), the MIC (Enterococcus faecalis) is reported as 3.6 µg/mL (≈ 2.21 µM) and the MIC (Enterococcus sp.) is reported as 1.8 µg/mL (≈ 1.1 µM). It also gave a dose excreted at 24 h [3] of 16%, a Dose (Rattus norvegicus [4]) of 37% and an MIC (Staphylococcus aureus [2]) of 0.4 µg/mL (≈ 0.245 µM). For the same compound, the Dose (Rattus norvegicus [5]) was 22% and the MIC (Enterococcus faecium) was 4.1 µg/mL (≈ 2.51 µM).
In the case of `CCCCCCCCCSSCCN[C@@]1(C)C[C@H](O[C@@H]2[C@@H](Oc3c4cc5cc3Oc3ccc(cc3Cl)[C@@H](O)[C@@H](NC(=O)[C@@H](CC(C)C)NC)C(=O)N[C@@H](CC(N)=O)C(=O)N[C@H]5C(=O)N[C@H]3C(=O)N[C@H](C(=O)N[C@H](C(=O)O)c5cc(O)cc(O)c5-c5cc3ccc5O)[C@H](O)c3ccc(c(Cl)c3)O4)O[C@@H](CO)[C@H](O)[C@@H]2O)O[C@H](C)[C@H]1O`, the MIC (Staphylococcus aureus [1]) is reported as 0.6 µg/mL (≈ 0.36 µM), the MIC (Enterococcus faecalis) is reported as 3.1 µg/mL (≈ 1.86 µM) and the MIC (Enterococcus sp.) is reported as 1.2 µg/mL (≈ 0.72 µM). The MIC (Staphylococcus aureus [2]) was 0.3 µg/mL (≈ 0.18 µM) and the MIC (Enterococcus faecium) was 6.3 µg/mL (≈ 3.78 µM).
With `CCCCCCCCSSCCCN[C@@]1(C)C[C@H](O[C@@H]2[C@@H](Oc3c4cc5cc3Oc3ccc(cc3Cl)[C@@H](O)[C@@H](NC(=O)[C@@H](CC(C)C)NC)C(=O)N[C@@H](CC(N)=O)C(=O)N[C@H]5C(=O)N[C@H]3C(=O)N[C@H](C(=O)N[C@H](C(=O)O)c5cc(O)cc(O)c5-c5cc3ccc5O)[C@H](O)c3ccc(c(Cl)c3)O4)O[C@@H](CO)[C@H](O)[C@@H]2O)O[C@H](C)[C@H]1O` the Dose (Rattus norvegicus [6]) was 15%, the MIC (Staphylococcus aureus [1]) was 0.4 µg/mL (≈ 0.24 µM) and the MIC (Enterococcus faecalis) was 3.8 µg/mL (≈ 2.28 µM). The Dose (Rattus norvegicus [7]) was 2.3%, the MIC (Enterococcus sp.) was 1.8 µg/mL (≈ 1.08 µM) and the dose excreted at 24 h [3] was 1%. The Dose (Rattus norvegicus [4]) was 4.9%, the MIC (Staphylococcus aureus [2]) was 3.1 µg/mL (≈ 1.86 µM) and the Dose (Rattus norvegicus [5]) was 0.5%. For the same compound, the MIC (Enterococcus faecium) was 4.7 µg/mL (≈ 2.82 µM).
`CN[C@H](CC(C)C)C(=O)N[C@H]1C(=O)N[C@@H](CC(N)=O)C(=O)N[C@H]2C(=O)N[C@H]3C(=O)N[C@H](C(=O)N[C@H](C(=O)O)c4cc(O)cc(O)c4-c4cc3ccc4O)[C@H](O)c3ccc(c(Cl)c3)Oc3cc2cc(c3O[C@H]2O[C@@H](CO)[C@H](O)[C@H](O)[C@@H]2OC2C[C@](C)(NCCCSSCCCN[C@]3(C)C[C@@H](O[C@H]4[C@H](Oc5c6cc7cc5Oc5ccc(cc5Cl)[C@@H](O)[C@@H](NC(=O)[C@@H](CC(C)C)NC)C(=O)N[C@@H](CC(N)=O)C(=O)N[C@H]7C(=O)N[C@H]5C(=O)N[C@H](C(=O)N[C@H](C(=O)O)c7cc(O)cc(O)c7-c7cc5ccc7O)[C@H](O)c5ccc(c(Cl)c5)O6)O[C@H](CO)[C@@H](O)[C@H]4O)O[C@@H](C)[C@@H]3O)[C@H](O)[C@@H](C)O2)Oc2ccc(cc2Cl)[C@H]1O` (stereo not given in full) showed an MIC (Staphylococcus aureus [1]) of 18.8 µg/mL (≈ 6.17 µM), an MIC (Enterococcus faecalis) of 12.5 µg/mL (≈ 4.11 µM) and an MIC (Enterococcus sp.) of 4.7 µg/mL (≈ 1.54 µM). For the same compound, the MIC (Staphylococcus aureus [2]) was 6.3 µg/mL (≈ 2.07 µM) and the MIC (Enterococcus faecium) was 6.3 µg/mL (≈ 2.07 µM).
Work on `CCCCCCCCCCCCCN[C@@]1(C)C[C@H](O[C@@H]2[C@@H](Oc3c4cc5cc3Oc3ccc(cc3Cl)[C@@H](O)[C@@H](NC(=O)[C@@H](CC(C)C)NC)C(=O)N[C@@H](CC(N)=O)C(=O)N[C@H]5C(=O)N[C@H]3C(=O)N[C@H](C(=O)N[C@H](C(=O)O)c5cc(O)cc(O)c5-c5cc3ccc5O)[C@H](O)c3ccc(c(Cl)c3)O4)O[C@@H](CO)[C@H](O)[C@@H]2O)O[C@H](C)[C@H]1O` yielded an MIC (Staphylococcus aureus [1]) of 1.5 µg/mL (≈ 0.919 µM), an MIC (Enterococcus faecalis) of 3.8 µg/mL (≈ 2.33 µM) and an MIC (Enterococcus sp.) of 1.6 µg/mL (≈ 0.981 µM). The dose excreted at 24 h [3] was 0.4%, the Dose (Rattus norvegicus [4]) was 70% and the MIC (Staphylococcus aureus [2]) was 2.8 µg/mL (≈ 1.72 µM). It also gave a Dose (Rattus norvegicus [5]) of 3.4% and an MIC (Enterococcus faecium) of 4.1 µg/mL (≈ 2.51 µM).
Compound `CCCCCCCCSSCCN[C@@]1(C)C[C@H](O[C@@H]2[C@@H](Oc3c4cc5cc3Oc3ccc(cc3Cl)[C@@H](O)[C@@H](NC(=O)[C@@H](CC(C)C)NC)C(=O)N[C@@H](CC(N)=O)C(=O)N[C@H]5C(=O)N[C@H]3C(=O)N[C@H](C(=O)N[C@H](C(=O)O)c5cc(O)cc(O)c5-c5cc3ccc5O)[C@H](O)c3ccc(c(Cl)c3)O4)O[C@@H](CO)[C@H](O)[C@@H]2O)O[C@H](C)[C@H]1O` has an MIC (Staphylococcus aureus [1]) of 0.2 µg/mL (≈ 0.121 µM), an MIC (Enterococcus faecalis) of 4.7 µg/mL (≈ 2.84 µM) and an MIC (Enterococcus sp.) of 2.4 µg/mL (≈ 1.45 µM). It also gave an MIC (Staphylococcus aureus [2]) of 0.2 µg/mL (≈ 0.121 µM) and an MIC (Enterococcus faecium) of 6.3 µg/mL (≈ 3.81 µM).
With `CCCCCCCCCSSCCCN[C@@]1(C)C[C@H](O[C@@H]2[C@@H](Oc3c4cc5cc3Oc3ccc(cc3Cl)[C@@H](O)[C@@H](NC(=O)[C@@H](CC(C)C)NC)C(=O)N[C@@H](CC(N)=O)C(=O)N[C@H]5C(=O)N[C@H]3C(=O)N[C@H](C(=O)N[C@H](C(=O)O)c5cc(O)cc(O)c5-c5cc3ccc5O)[C@H](O)c3ccc(c(Cl)c3)O4)O[C@@H](CO)[C@H](O)[C@@H]2O)O[C@H](C)[C@H]1O` the MIC (Staphylococcus aureus [1]) was 1.2 µg/mL (≈ 0.714 µM), the MIC (Enterococcus faecalis) was 3.6 µg/mL (≈ 2.14 µM) and the MIC (Enterococcus sp.) was 1.8 µg/mL (≈ 1.07 µM). For the same compound, the MIC (Staphylococcus aureus [2]) was 0.6 µg/mL (≈ 0.357 µM) and the MIC (Enterococcus faecium) was 4.1 µg/mL (≈ 2.44 µM).
`CN[C@H](CC(C)C)C(=O)N[C@H]1C(=O)N[C@@H](CC(N)=O)C(=O)N[C@H]2C(=O)N[C@H]3C(=O)N[C@H](C(=O)N[C@H](C(=O)O)c4cc(O)cc(O)c4-c4cc3ccc4O)[C@H](O)c3ccc(c(Cl)c3)Oc3cc2cc(c3O[C@@H]2O[C@H](CO)[C@@H](O)[C@H](O)[C@H]2O[C@H]2C[C@](C)(N)[C@H](O)[C@H](C)O2)Oc2ccc(cc2Cl)[C@H]1O` [VANCOMYCIN] gave an MIC (Enterococcus faecalis) of over 256 µg/mL, an MIC (Enterococcus sp.) of over 256 µg/mL and an MIC (Staphylococcus aureus [2]) of 0.7 µg/mL (≈ 0.483 µM). It also gave an MIC (Enterococcus faecium) of over 256 µg/mL.
